# RanGTP-Impb inh = disruptors of Ran-importin-beta complex formation – biochemical, FRET, CFP-Ran, YFP-importin-beta, homogeneous, primary screen; cell-free CFP-Ran/YFP-importin-beta FRET ratio; inhibition, % (test concentration not listed); actives 1.1% (n = 300,000); AID 2216;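 active means more than half of the replicate wells show a fall in the fluorescence ratio signal beyond about 16%, limit read from the data, passing the limit was not always enough; inconclusive means exactly half of the replicate wells pass the set limit; inactive means fewer than half of replicates pass the limit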;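 further: 0% = DMSO wells and 100% = Ran loaded with GDP instead of GTP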
# CaV13 ICDI inh = Primary screen for inhibitors of IQ motif and Ca2+-dependent inactivation inhibitor domain binding in CACNA1D, Förster resonance energy transfer in living cells, …; inhibition, % at 12.3 µM; actives 0.098% (n = 340,000); AID 743397; HEK cells, CFP/YFP FRET ICDI-IQ, plate reader, 10 min; percent FRET-ratio fall versus neutral wells;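 active means mean replicate inhibition of at least 30% and at least 1% of replicates passing that level; inconclusive means only one of the two criteria is met; inactive means neither criterion is met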;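 further: 0% = median of the neutral control wells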
# Runt-CBFb FRET = inhibitors of human RUNX1 Runt domain binding to CBFb; Q01196+Q13951; Cerulean-Runt/Venus-CBFb FRET ratio 530/480, 1 h; inhibition, % at 20 µM; actives 0.46% (n = 220,000);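 active means inhibition over about 50% at 20 µM in the single-dose screen, limit read from the data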;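 further: 0% = DMSO wells and 100% = excess unlabeled CBFb competitor control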
#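 Assay system: Cerulean-Runt domain / Medium: Tris 50 mM pH 7.5, KCl, K2SO4, 0.01% BSA / Timing: protein complex preformed 1 h, compound exposure 1 h, room temperature, dark / Measured by: FRET, excitation 422 nm, emission at 530 and 480 nm / Evaluation: loss of energy transfer signal / Control set: 5 µM unlabeled CBFb as full-inhibition high control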
# Hck Nef HTS = inhibitors of human Hck kinase activated by Nef | P08631 | Recombinant Hck-YEEI plus Nef, Z-Lyte FRET kinase assay | inhibition, % at 20 µM | actives 0.68% (n = 220,000) | AID 463187;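 active means Hck-Nef kinase inhibition above about 50%, limit read from the data; inactive means inhibition below that limit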;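 further: 0% = DMSO with Hck plus Nef and 100% = Hck alone without Nef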
# Target sequence (P08631 whole entry, looked up): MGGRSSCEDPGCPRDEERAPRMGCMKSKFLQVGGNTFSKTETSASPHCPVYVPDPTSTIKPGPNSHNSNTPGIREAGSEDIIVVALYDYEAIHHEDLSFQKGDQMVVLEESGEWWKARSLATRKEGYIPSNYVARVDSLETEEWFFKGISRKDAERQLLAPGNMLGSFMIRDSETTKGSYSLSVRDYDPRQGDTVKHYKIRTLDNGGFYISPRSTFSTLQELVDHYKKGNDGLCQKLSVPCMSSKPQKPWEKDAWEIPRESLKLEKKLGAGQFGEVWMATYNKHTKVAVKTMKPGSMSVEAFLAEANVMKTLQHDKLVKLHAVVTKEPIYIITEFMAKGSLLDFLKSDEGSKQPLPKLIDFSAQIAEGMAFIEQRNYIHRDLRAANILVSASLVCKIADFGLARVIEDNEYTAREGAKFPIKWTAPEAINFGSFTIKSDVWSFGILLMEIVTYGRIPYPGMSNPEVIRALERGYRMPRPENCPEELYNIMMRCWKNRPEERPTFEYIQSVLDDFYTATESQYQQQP
# Runt-SMMHC FRET = inhibitors of human RUNX1 Runt domain binding to CBFb-SMMHC; Cerulean-Runt/Venus-CBFb-SMMHC FRET ratio 530/480, 1 h; inhibition, % at 20 µM; actives 0.74% (n = 220,000); Q01196+Q13951; AID 1434;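 active means mean inhibition across duplicate retests at 20 µM reaching about 50%, limit read from the data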;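 further: 0% = DMSO wells and 100% = wells with excess untagged CBFb-SMMHC; inhibitors lower the FRET ratio by blocking Runt binding to CBFb-SMMHC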
# Hck-Nef confirm = Hck-Nef kinase inhibition, confirmation | shares compounds with Hck Nef HTS | Recombinant Hck-YEEI:Nef, Z-Lyte FRET kinase assay | calls only at 10 µM | actives 28% (n = 1,300);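 active means average inhibition of at least 50%, with Z-scores no higher than 3 in both the phospho-tyrosine peptide and fluorescence counterscreens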
# Active calls of the source: *; i = inactive; ? = inconclusive; / = no result given; + = active, no number. Rows were chosen to be rich in hits. Some 1.5% of all compounds tested hit in one or more screens of this group.
SMILES,RanGTP-Impb inh,CaV13 ICDI inh,Runt-CBFb FRET,Hck Nef HTS,Runt-SMMHC FRET,Hck-Nef confirm
O=C1CCC2CCCCC2(O)O1 (stereo unspecified),1,-5,1,1,3,/
CCOC(=O)c1c(NC(=O)/C=C\C(=O)O)sc(C)c1-c1ccccc1,2,-3,-2,57*,-1,+
Cc1cccc(-n2cnc(C(=O)N/N=C\c3ccc(Br)cc3)c2)n1,-2,-6,-1,80*,1,i
CC(C)(C)NC(=O)NC(=O)Cn1cc(C(F)(F)F)ccc1=O,-4,-3,-4,2,-3,/
N=c1c2c(-c3ccccc3)c(-c3ccccc3)oc2ncn1CCN1CCOCC1,11,-5,0,78*,-3,+
C#Cc1ccc(CN2CCC(C(=O)Nc3ccc(Oc4ccccc4)nc3)CC2)cc1,7,-5,/,/,/,/
CCC(=O)Nc1nnc(SCc2ccc(F)cc2)s1,-2,-5,-3,7,10,/
COc1cc(/C=C(/C#N)c2ccc(F)cc2)ccc1OCc1ccc(C(=O)O)o1,3,-4,-2,55*,-2,+
Cc1cc(N2C(=O)C(O)=C(C(=O)c3ccc(C)o3)C2c2cccs2)no1 (stereo unspecified),9,/,5,0,-2,/
NC(=O)c1ccsc1NC(=O)C1CC1,-3,-6,0,75*,-2,+
COc1ccc(-c2cc(C(F)(F)F)n3ncc(C(=O)N(C)Cc4ccccc4)c3n2)cc1,10,-6,1,-16,11,/
COc1ccc(C2=CC3=C(Br)C(=O)C(C)(OC(=O)C4CCCC4)C(=O)C3=CO2)cc1 (stereo unspecified),-5,/,64*,82*,18,+
CC(=O)NC(O)C(=O)c1ccccc1 (stereo unspecified),-2,-4,3,5,1,/
O=c1/c(=C\c2cc([N+](=O)[O-])cc([N+](=O)[O-])c2O)sc2nc3ccccc3n12,/,/,25,71*,31,+
CCOC(=O)c1c(C)nc2sc3c(=O)n(-c4ccc(C)cc4)cnc3c2c1-c1ccc(OC)cc1,-9,/,-5,1,-4,/
Cc1nn(-c2ccccc2)c(C)c1-c1cc(C(=O)N/N=C/c2ccc(O)cc2)[nH]n1,0,-2,0,66*,0,+
CN1C(=O)NC(c2ccccc2)C2=C1CN(c1ccc3ccccc3c1)C2=O (stereo unspecified),-5,0,-1,103*,-3,+
CCn1cnc2cc(NCc3ccc(OC)cc3)ccc21,10,-8,21,-18,8,/
Cc1cc(C)c2c(c1)/C(=N\N=c1\sc3ccccc3n1C)C(=O)N2,3,-2,-11,51*,-14,i
COc1ccccc1C1/C(=C(/O)c2ccccc2)C(=O)C(=O)N1CC(C)O (stereo unspecified),-1,/,-1,72*,1,i
O=C(Cn1nc(C(=O)O)c2ccccc2c1=O)Nc1nc(-c2ccccc2)cs1,2,-5,-4,52*,-3,i
Cn1c2ccc(Br)cc2c2nnc(SCC(=O)O)nc21,3,-4,/,/,/,/
O=C(COc1ccccc1Cl)Nc1ccccc1C(=O)Nc1cccc(C(=O)O)c1,-2,-2,/,/,/,/
Cc1ccc(-c2nc(S(=O)(=O)c3ccccc3)c(SCC(=O)NCC3CCCO3)o2)cc1 (stereo unspecified),-6,-3,/,/,/,/
Cc1c(Cc2ccccc2)c(=O)oc2cc(OC(=O)c3ccccc3)ccc12,0,-2,8,33,12,/
SMILES,RanGTP-Impb inh,CaV13 ICDI inh,Runt-CBFb FRET,Hck Nef HTS,Runt-SMMHC FRET,Hck-Nef confirm
CCOC(=O)[C@]12CCCC=C1N(Cc1ccco1)C(=O)[C@H](CC(=O)NCc1cccc(C(F)(F)F)c1)C2,/,-8,/,/,/,/
NS(=O)(=O)c1ccc(CNS(=O)(=O)c2cc(C(=O)O)ccc2Cl)cc1,-5,-4,1,63*,-1,i
Cc1nc2ccc(NC(=O)N3CCCCC3)cc2s1,6,-9,-1,13,1,/
O=C1NN(c2ccccc2)C(=O)/C1=C\c1coc2ccc(O)cc2c1=O,-3,-3,5,71*,-1,+
CCC(=O)Nc1nc2ccc3sc(C)nc3c2s1,-1,-5,2,19,-5,/
CC(C)(O)C1CC[C@@](C)([C@@H]2CC[C@]3(C)[C@H]2[C@H](O)CC2[C@@]4(C)CCC(O)C(C)(C)C4C(OC4OC(CO)C(O)C(O)C4O[C@@H]4OCC(O)C(O)C4O)C[C@]23C)O1 (stereo partly specified),/,-6,/,/,/,/
Cc1nc2c(ccc3nc(NC(=O)C4CC4)sc32)s1,6,2,-2,54*,1,i
O=C(Nc1ccc(-c2nc3ccccc3[nH]2)cc1)c1c(F)c(F)c(F)c(F)c1F,0,-5,2,112*,-1,i
O=C(CCCn1cc([N+](=O)[O-])cn1)Nc1ccc2c(c1)OCO2,4,-4,/,/,/,/
CCOC(=O)c1c(C)n(-c2ccc(F)cc2)c2ccc(O)cc12,2,/,/,/,/,/
CCCCCCCCCCCCCCCC[n+]1ccc(/C=N/O)cc1,/,/,-6,112*,0,/
O=C(Nc1cccc(-c2nc3ccccc3[nH]2)c1)c1cccc(NC(=O)c2ccco2)c1,5,-7,-6,74*,-5,+
Cc1ccccc1CC(=O)Nc1cc(C(C)(C)C)on1,-1,-4,/,/,/,/
COc1cc(/C=C2\SC(=O)N(Cc3ccc(Cl)cc3)C2=O)cc([N+](=O)[O-])c1O,/,-5,-6,51*,-15,i
O=C(Nc1ccc(S(=O)(=O)Nc2nccs2)cc1)c1cc(-c2ccccn2)nc2ccccc12,3,-6,1,51*,0,i
CN1CCN(CCCNC(=O)CN2C(=O)COc3ccccc32)CC1,3,-3,/,/,/,/
COc1ccc(N=Nc2c(C)[nH][nH]c2=O)cc1,0,-1,-10,60*,-14,i
CC1CCN(CC(=O)c2cccs2)CC1,-2,-7,-2,4,-2,/
CCCCOC(=O)C1=C(C)NC(=O)NC1c1ccc2c(c1)OCO2 (stereo unspecified),/,-3,/,/,/,/
CCc1cc2c(C)cc(=O)oc2cc1OC(=O)C1CCCN1C(=O)OC(C)(C)C (stereo unspecified),4,/,30,75*,75*,i
COc1ccc(C(=O)CSc2nnc(-c3ccco3)c(-c3ccco3)n2)cc1,-1,-5,21,85*,6,i
COc1cc2ncnc(NCc3ccco3)c2cc1OC,?,-4,-1,53*,2,i
C=CCn1c(SCC(=O)Nc2cc(C)on2)nc2sc3c(c2c1=O)CCCC3,/,3,-1,9,-2,/
COc1ccc(/C=N/Nc2nc(-c3ccc(C)cc3)c(NC(C)=O)s2)cc1,-2,16,1,83*,-3,i

# Bioassay records from PubChem BioAssay.
